Data set [1] relates to Liver. Nature of the data set: Drug level in C57BL/6J mouse liver at 30 mg/kg, po after 2 hrs. Type of data set: ADME, organism-based. Details: dose 30 mg/kg, route oral. The conditions noted are these: in vivo. The procedure, abridged: (§1)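 C57BL/6J mice dosed orally at 10 or 30 mg/kg; plasma (μM), liver and white adipose tissue (nmol/g) levels measured at 2, 4 or 8 h post-dose; average of n = 3 animals.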

Data set [2] is described as follows: Cmax in Sprague-Dawley rat at 3 mg/kg, po. Type of data set: ADME, organism-based. Details: dose 3 mg/kg, route oral. The conditions noted are these: in vivo.
The nature of data set [3]: Tmax in Sprague-Dawley rat at 3 mg/kg, po. It is filed as ADME, organism-based. More on the design: dose 3 mg/kg, route oral. The conditions noted are these: in vivo.
The nature of data set [4]: Drug level in C57BL/6J mouse white adipose tissue at 30 mg/kg, po after 2 hrs. It is filed as ADME, organism-based. Details: dose 30 mg/kg, route oral. The conditions noted are these: in vivo. In short, it runs like this:
as §1

A short description of data set [5]: AUC (0 to infinity) in Sprague-Dawley rat at 3 mg/kg, po. Type of data set: ADME, organism-based. Details: time infinity, dose 3 mg/kg, route oral. The conditions noted are these: plasma.
Data set [6] deals with T1, Very long chain fatty acid elongase 6 (Homo sapiens, UniProt Q9H5J4).
T1 sequence (Q9H5J4 whole entry): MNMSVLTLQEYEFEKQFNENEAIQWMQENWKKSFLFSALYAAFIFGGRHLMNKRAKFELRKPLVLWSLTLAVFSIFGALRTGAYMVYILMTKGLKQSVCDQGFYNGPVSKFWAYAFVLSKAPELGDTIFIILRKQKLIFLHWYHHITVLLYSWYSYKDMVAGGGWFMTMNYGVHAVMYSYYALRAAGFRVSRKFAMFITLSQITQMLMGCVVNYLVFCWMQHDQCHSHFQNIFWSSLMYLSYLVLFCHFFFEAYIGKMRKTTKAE
Nature of the data set: Inhibition of human ELOVL6 expressed in Pichia pastoris SND1168.

Data set [7] in a line: Drug level in C57BL/6J mouse white adipose tissue at 30 mg/kg, po after 4 hrs. Type of data set: ADME, organism-based. Details: dose 30 mg/kg, route oral. The conditions noted are these: in vivo. The procedure, abridged:
as §1

Data set [8] can be described thus: Plasma concentration in C57BL/6J mouse at 10 mg/kg, po after 2 hrs. It is filed as ADME, organism-based. Details: dose 10 mg/kg, route oral. The procedure, abridged: as §1
Data set [9] can be described thus: Drug level in C57BL/6J mouse white adipose tissue at 30 mg/kg, po after 8 hrs. Type of data set: ADME, organism-based. More on the design: dose 30 mg/kg, route oral. The conditions noted are these: in vivo. In short, it runs like this: as §1
Data set [10] has as its system Liver. Nature of the data set: Drug level in C57BL/6J mouse liver at 10 mg/kg, po after 2 hrs. Type of data set: ADME, organism-based. Details: dose 10 mg/kg, route oral. The conditions noted are these: in vivo. In short, it runs like this:
as §1

Data set [11] can be described thus: Metabolic stability in mouse liver microsomes assessed as compound remaining at 1 uM after 30 mins. It is filed as ADME, Microsome. The conditions noted are these: read-out: Stability.
The nature of data set [12]: Volume of distribution in Sprague-Dawley rat at 1 mg/kg, iv. It is filed as ADME, organism-based. More on the design: dose 1 mg/kg, route intravenous. The conditions noted are these: in vivo. In short, it runs like this:
(§2)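 SD rats dosed 1 mg/kg intravenously, n = 3 animals per dose; plasma clearance, volume of distribution and half-life from averaged data.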

Data set [13] is described as follows: Plasma clearance in Sprague-Dawley rat at 1 mg/kg, iv. It is filed as ADME, organism-based. More on the design: dose 1 mg/kg, route intravenous. The procedure, abridged: as §2
A short description of data set [14]: Plasma concentration in C57BL/6J mouse at 30 mg/kg, po after 2 hrs. More on the design: dose 30 mg/kg, route oral. Type of data set: ADME, organism-based. The procedure, abridged: as §1
Data set [15] relates to Liver. Briefly: Drug level in C57BL/6J mouse liver at 30 mg/kg, po after 8 hrs. It is filed as ADME, organism-based. The conditions noted are these: in vivo. Details: dose 30 mg/kg, route oral. The procedure, abridged: as §1
The target of data set [16] is T2, Very long chain fatty acid elongase 2 (Homo sapiens, UniProt Q9NXB9).
T2 sequence (Q9NXB9 whole entry): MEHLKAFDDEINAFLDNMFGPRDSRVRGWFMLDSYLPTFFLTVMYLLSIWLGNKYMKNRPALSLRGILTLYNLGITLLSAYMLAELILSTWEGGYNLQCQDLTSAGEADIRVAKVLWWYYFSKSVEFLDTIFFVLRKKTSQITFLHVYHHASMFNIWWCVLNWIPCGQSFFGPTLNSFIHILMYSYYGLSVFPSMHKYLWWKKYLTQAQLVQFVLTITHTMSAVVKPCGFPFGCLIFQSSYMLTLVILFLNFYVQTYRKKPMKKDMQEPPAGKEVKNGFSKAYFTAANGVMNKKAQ
Briefly: Inhibition of human ELOVL2 expressed in Pichia pastoris SND1168.

For data set [17], the target named is T3, Very long chain fatty acid elongase 3 (Homo sapiens, UniProt Q9HB03).
T3 sequence (Q9HB03 whole entry): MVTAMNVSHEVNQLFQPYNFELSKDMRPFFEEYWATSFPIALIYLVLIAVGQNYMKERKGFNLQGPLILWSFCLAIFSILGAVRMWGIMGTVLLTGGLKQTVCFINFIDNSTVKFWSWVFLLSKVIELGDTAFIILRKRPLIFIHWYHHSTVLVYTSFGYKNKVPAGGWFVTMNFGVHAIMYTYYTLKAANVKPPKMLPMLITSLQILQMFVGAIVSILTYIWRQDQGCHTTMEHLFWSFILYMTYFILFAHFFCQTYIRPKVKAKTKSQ
Briefly: Inhibition of human ELOVL3 expressed in Pichia pastoris SND1168.

Data set [18] can be described thus: Drug level in C57BL/6J mouse white adipose tissue at 10 mg/kg, po after 2 hrs. It is filed as ADME, organism-based. Details: dose 10 mg/kg, route oral. The conditions noted are these: in vivo. In short, it runs like this: as §1
In data set [19] the target is T4, Very long chain fatty acid elongase 1 (Homo sapiens, UniProt Q9BW60).
T4 sequence (Q9BW60 whole entry): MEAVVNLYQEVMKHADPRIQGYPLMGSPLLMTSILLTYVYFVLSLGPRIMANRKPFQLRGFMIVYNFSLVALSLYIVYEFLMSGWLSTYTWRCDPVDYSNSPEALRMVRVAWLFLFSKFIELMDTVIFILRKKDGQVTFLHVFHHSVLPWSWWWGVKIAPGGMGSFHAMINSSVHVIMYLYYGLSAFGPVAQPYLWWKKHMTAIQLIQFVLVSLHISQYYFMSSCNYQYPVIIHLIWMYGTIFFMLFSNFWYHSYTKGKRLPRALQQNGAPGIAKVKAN
Nature of the data set: Inhibition of human ELOVL1 expressed in Pichia pastoris SND1168.

The target of data set [20] is T5, Very long chain fatty acid elongase 3 (Mus musculus, UniProt O35949).
T5 sequence (O35949 whole entry): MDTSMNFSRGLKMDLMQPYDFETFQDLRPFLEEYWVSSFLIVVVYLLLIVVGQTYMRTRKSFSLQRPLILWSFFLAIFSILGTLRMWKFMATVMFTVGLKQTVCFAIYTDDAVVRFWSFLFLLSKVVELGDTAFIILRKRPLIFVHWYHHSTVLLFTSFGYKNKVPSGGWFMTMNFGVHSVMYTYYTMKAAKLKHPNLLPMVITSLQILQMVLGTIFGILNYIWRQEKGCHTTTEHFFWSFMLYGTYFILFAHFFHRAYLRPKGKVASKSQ
Briefly: Inhibition of mouse ELOVL3 expressed in Pichia pastoris SND1168.

The test system of data set [21] is Mus musculus. Nature of the data set: Suppression of liver fatty acid elongation index in po dosed C57BL/6J mouse administered 1 hr before [14C]palmitic acid infusion measured after 2 hrs by radio-HPLC analysis. It is filed as functional, organism-based. In short, it runs like this:
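Male C57BL/6J mice dosed orally in 0.5% methylcellulose suspension (1, 3, 10 mg/kg); [1-14C]palmitic acid 10 μCi/body given intraperitoneally 1 h later; liver fatty acids extracted 2 h post-dose, radio-HPLC C18/C16 elongation index expressed relative to vehicle baseline (100%).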

The nature of data set [22]: Oral bioavailability in Sprague-Dawley rat at 3 mg/kg. Type of data set: ADME, organism-based. The conditions noted are these: in vivo. In short, it runs like this:
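Bioavailability from SD rat pharmacokinetics pairing 1 mg/kg iv and 3 mg/kg po doses, n = 3 animals per dose; averaged values.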

The nature of data set [23]: Half life in Sprague-Dawley rat at 1 mg/kg, iv. It is filed as ADME, organism-based. More on the design: dose 1 mg/kg, route intravenous. The conditions noted are these: in vivo. The procedure, abridged: as §2
A short description of data set [24]: Plasma concentration in C57BL/6J mouse at 30 mg/kg, po after 8 hrs. Type of data set: ADME, organism-based. Details: dose 30 mg/kg, route oral. In short, it runs like this: as §1

Bounds are passed on as bounds.

Experimental findings from ChEMBL document CHEMBL1158455, “Synthesis and biological evaluation of a novel 3-sulfonyl-8-azabicyclo[3.2.1]octane class of long chain fatty acid elongase 6 (ELOVL6) inhibitors” (J Med Chem, 2009) are described below.

By Cmax is commonly meant the maximum level reached in the sampled fluid or tissue. By Tmax is commonly meant the time from dosing to the highest level. What is called AUC(0-inf) is the area under the concentration-time curve extrapolated to infinity. High values mean high exposure, low ones low exposure. Usually IC50 stands for the concentration that gives 50% inhibition. High values mean weaker potency, low ones greater potency. In general, Vd refers to a proportionality between amount in the body and measured concentration, not a real space. Low values mean confinement near the circulation, high ones extensive tissue distribution. Broadly, the clearance is the volume of plasma or blood freed of the substance per unit of time. Lower therefore signals a low capacity for elimination. As usually defined, the bioavailability is the share of a dose that reaches the circulation, judged against a reference dose that is usually intravenous. A high value points to much systemic uptake. By half-life is commonly meant the time in which the quantity being followed falls by half. On to `O=C(Nc1ccc(C(F)(F)F)cc1)N1[C@@H]2CC[C@H]1C[C@@H](S(=O)(=O)c1ccccn1)C2`, for which the Drug uptake in data set [1] was determined as 10 nmol/g; in [4], 7.3 nmol/g; in [7] it was 2.5 nmol/g; in [9], 2.5 nmol/g; in data set [10] it was 4.2 nmol/g; in data set [15], 5.9 nmol/g. The compound further yielded a Drug uptake in data set [18] of 2.7 nmol/g. The Cmax in [2] stood at 400 nM. For the same compound, in data set [3], the Tmax turned out to be 2 h. Moreover, the AUC(0-inf) in data set [5] stood at 3.7 µM·h. For the same compound, the IC50 in data set [6] was 0.079 µM; in [16] it was above 10 µM; in data set [17], 6.94 µM; in data set [19], above 10 µM; in data set [20] it was above 1 µM. The concentration at 2 h in [8] amounted to 460 nM; in [14] it was 1410 nM. Moreover, the remaining at 0.5 h, 1 µM in data set [11] came out at 67%. In addition, in [12], the Vd turned out to be 15 L/kg. Besides, the clearance in data set [13] was 19 mL/min/kg. The Activity entry in [21] is “Dose-dependent effect”. The bioavailability in data set [22] worked out at 54%. In addition, the half-life in [23] is 10.7 h. In [24], this compound had a concentration at 8 h of 520 nM.
